From ChEMBL document CHEMBL2375304, “Synthesis and anticancer activity of novel 2-pyridyl hexahyrocyclooctathieno[2,3-d]pyrimidine derivatives” (2013)

What was measured:
Type in all cases: functional
SK-MEL-5 = assay: Growth inhibition of human SK-MEL-5 cells after 48 hrs by Sulforhodamine B assay; conditions: SK-MEL-5, 48 h
Procedure, shortened: (§1)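 Cells were preincubated 24 h at 37 °C, 5% CO2, and a time-zero plate was TCA-fixed. Five concentrations were made by serial dilution from a DMSO stock (400-fold the top concentration) and incubated 48 h. Adherent cells were fixed with 10% final TCA and suspension cells with 16%. Plates were stained with 0.4% SRB and read at 515 nm. GI50 is the concentration giving 50% reduction in net protein increase versus control.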

COLO 205 = assay: Growth inhibition of human COLO205 cells after 48 hrs by Sulforhodamine B assay; conditions: COLO 205, 48 h
Procedure, shortened: (§2)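 Five-concentration SRB assay using 10-fold or ½-log serial dilutions from a DMSO stock. Exposure is 48 h at 37 °C in 5% CO2 after 24 h preincubation. TCA fixation is followed by SRB staining and a reading at 515 nm. Percentage growth is computed from time-zero, control and treated absorbances. GI50 is the concentration where [(Ti−Tz)/(C−Tz)]×100 = 50, read from the plot against log concentration.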

Hs-578T = assay: Growth inhibition of human Hs578T cells after 48 hrs by Sulforhodamine B assay; procedure, shortened: as §2
HCT-15 = assay: Growth inhibition of human HCT15 cells after 48 hrs by Sulforhodamine B assay; conditions: HCT-15, 48 h; procedure, shortened: as §2
CAKI-1 = assay: Growth inhibition of human CAKI-1 cells after 48 hrs by Sulforhodamine B assay; conditions: CAKI-1, 48 h; procedure, shortened: as §2
SK-MEL-28 = assay: Growth inhibition of human SK-MEL-28 cells after 48 hrs by Sulforhodamine B assay; conditions: SK-MEL-28, 48 h; procedure, shortened: as §1
HL-60(TB) = assay: Growth inhibition of human HL-60(TB) cells after 48 hrs by Sulforhodamine B assay; conditions: HL-60, 48 h
Procedure, shortened: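 Suspension cells pre-incubated 24 h at 37 °C, 5% CO2 before drug addition, with a time-zero plate fixed then. DMSO stocks diluted in medium with gentamicin to five concentrations (10-fold or ½-log steps); 48 h exposure. Settled cells fixed with TCA (final 16%), stained with SRB, dye dissolved in 10 mM Tris base, read at 515 nm. GI50 solved from [(Ti−Tz)/(C−Tz)]×100 = 50.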

HOP-92 = assay: Growth inhibition of human HOP92 cells after 48 hrs by Sulforhodamine B assay; conditions: HOP-92, 48 h; procedure, shortened: as §2
KM12 = assay: Growth inhibition of human KM12 cells after 48 hrs by Sulforhodamine B assay; conditions: KM12, 48 h; procedure, shortened: as §2
HT-29 = assay: Growth inhibition of human HT-29 cells after 48 hrs by Sulforhodamine B assay; conditions: HT-29, 48 h; procedure, shortened: as §2
OVCAR-3 = assay: Growth inhibition of human OVCAR3 cells after 48 hrs by Sulforhodamine B assay; conditions: OVCAR-3, 48 h; procedure, shortened: as §1
SK-MEL-2 = assay: Growth inhibition of human SK-MEL-2 cells after 48 hrs by Sulforhodamine B assay; conditions: SK-MEL-2, 48 h; procedure, shortened: as §1
ACHN = assay: Growth inhibition of human ACHN cells after 48 hrs by Sulforhodamine B assay; procedure, shortened: as §2
SF-268 = assay: Growth inhibition of human SF268 cells after 48 hrs by Sulforhodamine B assay; conditions: SF-268, 48 h; procedure, shortened: as §1

SMILES	GI50 (SK-MEL-5) [µM]	GI50 (COLO 205) [µM]	GI50 (Hs-578T) [µM]	GI50 (HCT-15) [µM]	GI50 (CAKI-1) [µM]	GI50 (SK-MEL-28) [µM]	GI50 (HL-60(TB)) [µM]	GI50 (HOP-92) [µM]	GI50 (KM12) [µM]	GI50 (HT-29) [µM]	GI50 (OVCAR-3) [µM]	GI50 (SK-MEL-2) [µM]	GI50 (ACHN) [µM]	GI50 (SF-268) [µM]
O=c1[nH]c(-c2ccccn2)nc2sc3c(c12)CCCCCC3	2.95	5.89	6.46	2.34	3.31	6.03	3.39	3.89	4.07	7.76	8.51	> 100	5.25	8.71
O=c1[nH]c(-c2ccncc2)nc2sc3c(c12)CCCCCC3	> 100	> 100	> 100	> 100	> 100	> 100	> 100	> 100	> 100	> 100	> 100	> 100	> 100	> 100
